From ChEMBL document CHEMBL3046382, “Synthesis and insecticidal activities and SAR studies of novel benzoheterocyclic diacylhydrazine derivatives” (2009)
Converted amounts (≈) assume the structure as drawn.

What was measured:
Type in all cases: functional
Helicoverpa armigera [1] = assay: Stomach toxicity in Helicoverpa armigera in compound treated corn leaves assessed as mortality at 1000 mg/L measured after 4 days by leaf-dip method
Procedure, shortened: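 Corn leaves dipped in acetone solution at 1000 mg L⁻¹ and air-dried. Each treated disk placed singly in a 24-hole box and given 10 third-instar larvae. Percentage mortality scored after 4 days.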

Mythimna separata [2] = assay: Stomach toxicity in fourth-instar Mythimna separata (Oriental armyworm) larvae in compound treated corn leaves assessed as mortality at 5 mg/kg measured after 4 days; details: 96 h
Culicidae [3] = assay: Toxicity against fourth-instar larvae of Culex pipiens pallens assessed as mortality at 0.5 mg/kg measured after 7 to 10 days
Procedure, shortened: (§1)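 For each concentration, 1 mL of dilution was added to 99 mL water and 20 fourth-instar larvae introduced. Percentage mortality assessed 7–10 days after treatment.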

Spodoptera exigua [4] = assay: Contact toxicity in fourth-instar Spodoptera exigua assessed as mortality by topical application measured after 72 hr; details: read-out: LD50 (the source's name)
Procedure, shortened: (§2)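 Topical application to fourth-instar larvae: 1.0 μL of acetone dilution at various concentrations placed on the thoracic tergite by automatic microapplicator. Larvae then returned to standard rearing. Acetone-only control, each treatment three times. Mortality calculated at 48 and 72 h and LC50 derived.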

Plutella xylostella [5] = assay: Contact toxicity in fourth-instar Plutella xylostella (diamondback moth) larva assessed as mortality measured after 72 hr by insect-dip method
Procedure, shortened: (§3)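 Fourth-instar larvae immersed for 5 min in acetone solutions diluted with water, five concentrations. Larvae then held at 25 ± 1 °C under standard rearing. Usually 30 insects per dose, each treatment in triplicate, water-only control. Mortality read at 48 and 72 h and LC50 derived.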

Plutella xylostella [6] = assay: Contact toxicity in fourth-instar Plutella xylostella (diamondback moth) larva assessed as mortality measured after 48 hr by insect-dip method; procedure, shortened: as §3
Mythimna separata [7] = assay: Stomach toxicity in fourth-instar Mythimna separata(Oriental armyworm) larvae in compound treated corn leaves assessed as mortality at 200 mg/kg measured after 4 days; details: 96 h
Culicidae [8] = assay: Toxicity against fourth-instar larvae of Culex pipiens pallens assessed as mortality at 1 mg/kg measured after 7 to 10 days; procedure, shortened: as §1
Spodoptera exigua [9] = assay: Contact toxicity in fourth-instar Spodoptera exigua assessed as mortality by topical application measured after 48 hr; details: read-out: LD50 (the source's name); procedure, shortened: as §2
Ostrinia nubilalis = assay: Stomach toxicity in Ostrinia nubilalis (European corn borer) in compound treated corn leaves assessed as mortality measured after 4 days by leaf-dip method; details: for LC50: Ostrinia nubilalis, 96 h
Procedure, shortened: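 Corn leaf disks (about 5 cm) dipped 3–5 s in test solution, air-dried, and placed singly in 7 cm glass vessels. Each disk given 10 third-instar larvae. Acetone-treated leaves as control, four replicates. Percentage mortality at 4 days; LC50 and LC95 derived.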

Helicoverpa armigera [10] = assay: Contact toxicity in Helicoverpa armigera assessed as mortality at 1000 mg/L by topical application measured after 4 days […]
Procedure, shortened: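 Third-instar larvae; compounds in acetone at 1000 mg L⁻¹, 0.5 μL applied to the thoracic tergite by microapplicator. Larvae then returned to standard rearing conditions. Percentage mortality scored 4 days after treatment.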

Mythimna separata [11] = assay: Stomach toxicity in fourth-instar Mythimna separata (Oriental armyworm) larvae in compound treated corn leaves assessed as mortality at 10 mg/kg measured after 4 days; details: 96 h
Mythimna separata [12] = assay: Stomach toxicity in fourth-instar Mythimna separata (Oriental armyworm) larvae in compound treated corn leaves assessed as mortality at 2.5 mg/kg measured after 4 days; details: 96 h
Mythimna separata [13] = assay: Stomach toxicity in fourth-instar Mythimna separata (Oriental armyworm) larvae in compound treated corn leaves assessed as mortality at 50 mg/kg measured after 4 days; details: 96 h
Culicidae [14] = assay: Toxicity against fourth-instar larvae of Culex pipiens pallens assessed as mortality at 2 mg/kg measured after 7 to 10 days; procedure, shortened: as §1
Mythimna separata [15] = assay: Stomach toxicity in fourth-instar Mythimna separata (Oriental armyworm) larvae in compound treated corn leaves assessed as mortality at 25 mg/kg measured after 4 days; details: 96 h
Mythimna separata [16] = assay: Stomach toxicity in fourth-instar Mythimna separata (Oriental armyworm) larvae in compound treated corn leaves assessed as mortality at 100 mg/kg measured after 4 days; details: 96 h
Spodoptera exigua [17] = assay: Stomach toxicity in Spodoptera exigua in compound treated cabbage leaves assessed as mortality measured after 3 days by leaf-dip method; details: 72 h
Procedure, shortened: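 Cabbage leaf disks (5 cm × 3 cm) dipped 3 s in test solution, air-dried, and placed singly in 80 cm³ boxes. Each disk given five third-instar larvae. Water- and acetone-treated leaves as controls, each treatment three times. Percentage mortality read at 3 days.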

For Cc1cc(C)cc(C(=O)N(NC(=O)c2ccc3c(c2C)CC(C)O3)C(C)(C)C)c1 (stereo unspecified), which Activity (Helicoverpa armigera [1]) is on record?
Its Activity is 70%.

And the mortality at 5 mg/kg (Mythimna separata [2])?
The mortality at 5 mg/kg was 80%.

What about the mortality at 0.5 mg/kg (Culicidae [3]) of the same molecule?
The mortality at 0.5 mg/kg was 10%.

What about the LC50 (Spodoptera exigua [4]) of the same molecule?
The LC50 was 52.8 µg/mL (≈ 134 µM).

And the LC50 (Plutella xylostella [5])?
The LC50 was 81.4 µg/mL (≈ 206 µM).

And the LC50 (Plutella xylostella [6])?
Its LC50 is 124 µg/mL (≈ 314 µM).

And the mortality at 200 mg/kg (Mythimna separata [7])?
The mortality at 200 mg/kg was 100%.

And the mortality at 1 mg/kg (Culicidae [8])?
The mortality at 1 mg/kg was 10%.

And the LC50 (Spodoptera exigua [9])?
The LC50 was 190 µg/mL (≈ 482 µM).

And the LC95 (Ostrinia nubilalis)?
The LC95 was 271.89 µg/mL (≈ 689 µM).

And the LC50 (Ostrinia nubilalis)?
The LC50 was 40.5 µg/mL (≈ 103 µM).

What about the Activity (Helicoverpa armigera [10]) of the same molecule?
The Activity was 50%.

And the mortality at 10 mg/kg (Mythimna separata [11])?
Its mortality at 10 mg/kg is 95%.

And the mortality at 2.5 mg/kg (Mythimna separata [12])?
Its mortality at 2.5 mg/kg is 20%.

What about the mortality at 50 mg/kg (Mythimna separata [13]) of the same molecule?
The mortality at 50 mg/kg was 100%.

What about the mortality at 2 mg/kg (Culicidae [14]) of the same molecule?
Its mortality at 2 mg/kg is 80%.

What about the mortality at 25 mg/kg (Mythimna separata [15]) of the same molecule?
The mortality at 25 mg/kg was 100%.

What about the mortality at 100 mg/kg (Mythimna separata [16]) of the same molecule?
The mortality at 100 mg/kg was 100%.

What about the LC50 (Spodoptera exigua [17]) of the same molecule?
Its LC50 is 12.7 µg/mL (≈ 32.2 µM).

Which results are given for Cc1cc(C)cc(C(=O)N(NC(=O)c2ccc3c(c2C)CCCO3)C(C)(C)C)c1 [CHROMAFENOZIDE]?
Activity (Helicoverpa armigera [1]): 65%; mortality at 5 mg/kg (Mythimna separata [2]): 100%; mortality at 0.5 mg/kg (Culicidae [3]): 10%; LC50 (Spodoptera exigua [4]): 14.9 µg/mL (≈ 37.8 µM); LC50 (Plutella xylostella [5]): 123 µg/mL (≈ 312 µM); LC50 (Plutella xylostella [6]): 236 µg/mL (≈ 598 µM); mortality at 200 mg/kg (Mythimna separata [7]): 100%; mortality at 1 mg/kg (Culicidae [8]): 80%; LC50 (Spodoptera exigua [9]): 29.8 µg/mL (≈ 75.5 µM); LC95 (Ostrinia nubilalis): 139.25 µg/mL (≈ 353 µM); LC50 (Ostrinia nubilalis): 18.6 µg/mL (≈ 47.2 µM); Activity (Helicoverpa armigera [10]): 60%; mortality at 10 mg/kg (Mythimna separata [11]): 100%; mortality at 2.5 mg/kg (Mythimna separata [12]): 80%; mortality at 50 mg/kg (Mythimna separata [13]): 100%; mortality at 2 mg/kg (Culicidae [14]): 100%; mortality at 25 mg/kg (Mythimna separata [15]): 100%; mortality at 100 mg/kg (Mythimna separata [16]): 100%; LC50 (Spodoptera exigua [17]): 6.3 µg/mL (≈ 16 µM)

Which results are given for Cc1cc(C)cc(C(=O)N(NC(=O)c2ccc3c(c2C)OC(C)C3)C(C)(C)C)c1 (stereo unspecified) [FUXIAN]?
Activity (Helicoverpa armigera [1]): 60%; mortality at 5 mg/kg (Mythimna separata [2]): 100%; mortality at 0.5 mg/kg (Culicidae [3]): 50%; LC50 (Spodoptera exigua [4]): 12.6 µg/mL (≈ 31.9 µM); LC50 (Plutella xylostella [5]): 304 µg/mL (≈ 772 µM); LC50 (Plutella xylostella [6]): 372 µg/mL (≈ 943 µM); mortality at 200 mg/kg (Mythimna separata [7]): 100%; mortality at 1 mg/kg (Culicidae [8]): 100%; LC50 (Spodoptera exigua [9]): 59.6 µg/mL (≈ 151 µM); LC95 (Ostrinia nubilalis): 147.78 µg/mL (≈ 375 µM); LC50 (Ostrinia nubilalis): 25.6 µg/mL (≈ 64.8 µM); Activity (Helicoverpa armigera [10]): 60%; mortality at 10 mg/kg (Mythimna separata [11]): 100%; mortality at 2.5 mg/kg (Mythimna separata [12]): 95%; mortality at 50 mg/kg (Mythimna separata [13]): 100%; mortality at 2 mg/kg (Culicidae [14]): 100%; mortality at 25 mg/kg (Mythimna separata [15]): 100%; mortality at 100 mg/kg (Mythimna separata [16]): 100%; LC50 (Spodoptera exigua [17]): 5 µg/mL (≈ 12.7 µM)

For Cc1cc(C)cc(C(=O)N(NC(=O)c2ccc3c(c2Cl)CCCO3)C(C)(C)C)c1 [N'-TERT-BUTYL-N'-(3,5-DIMETHYLBENZOYL)-N-5-CHLORO-6-CHROMANECARBOHYDRAZIDE], which Activity (Helicoverpa armigera [1]) is on record?
The Activity was 80%.

And the LC50 (Spodoptera exigua [4])?
The LC50 was 11.7 µg/mL (≈ 28.2 µM).

What about the LC50 (Plutella xylostella [5]) of the same molecule?
The LC50 was 70.8 µg/mL (≈ 171 µM).

What about the LC50 (Plutella xylostella [6]) of the same molecule?
Its LC50 is 113 µg/mL (≈ 273 µM).

And the LC50 (Spodoptera exigua [9])?
The LC50 was 17.3 µg/mL (≈ 41.7 µM).

And the LC95 (Ostrinia nubilalis)?
The LC95 was 405.65 µg/mL (≈ 978 µM).

What about the LC50 (Ostrinia nubilalis) of the same molecule?
Its LC50 is 55.6 µg/mL (≈ 134 µM).

And the Activity (Helicoverpa armigera [10])?
Its Activity is 40%.

What about the LC50 (Spodoptera exigua [17]) of the same molecule?
The LC50 was 5.5 µg/mL (≈ 13.3 µM).
